Active and inactive are the calls of the source. The rule behind the calls is not given here.
Experiments:
HaCaT [1] = assay: Induction of apoptosis in human HaCaT cells assessed as increase in histone-associated DNA fragments in oligonucleosomes at 0.1 uM after 24 hrs by ELISA; format: cell-based
Summary of the method: (§1)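 HaCaT cells (2 × 10^4), grown in DMEM with 10% FBS, penicillin/streptomycin and 2 mM L-glutamine, exposed to compound (DMSO stock) for 24 h. Cells lysed, supernatant taken after centrifugation and incubated 2 h on a streptavidin-coated plate with anti-histone-biotin and anti-DNA-peroxidase. ABTS added for 30 min, A405 read. Output is enrichment factor vs control, mean ± SD of three independent experiments.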

A-431 [2] = assay: Induction of apoptosis in human A431 cells assessed as increase in histone-associated DNA fragments in mononucleosomes at 0.1 uM after 24 hrs by ELISA; format: functional, cell-based
Summary of the method: (§2)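 Cells (2 × 10^4) were incubated for 24 h at 0.1, 0.5 or 1 µM, lysed and centrifuged. Supernatants went onto a streptavidin plate with anti-histone-biotin and anti-DNA-peroxidase for 2 h, followed by ABTS for 30 min and a reading at 405 nm. Nucleosome content was expressed as an enrichment factor, as mean ± SD of three experiments.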

HeLa [3] = assay: Induction of apoptosis in human HeLa cells assessed as increase in histone-associated DNA fragments in oligonucleosomes at 0.1 uM after 24 hrs by ELISA; format: functional, cell-based; summary of the method: as §2
MCF7 [4] = assay: Induction of apoptosis in human MCF7 cells assessed as increase in histone-associated DNA fragments in mononucleosomes at 0.1 uM after 24 hrs by ELISA; format: functional, cell-based; summary of the method: as §2
MDA-MB-231 [5] = assay: Induction of apoptosis in human MDA-MB-231 cells assessed as increase in histone-associated DNA fragments in oligonucleosomes at 0.1 uM after 24 hrs by ELISA; format: functional, cell-based; summary of the method: as §2
HeLa [6] = assay: Potency index, ratio of CA-4 IC50 to compound IC50 for cytotoxicity against human HeLa cells; format: functional
MDA-MB-231 [7] = assay: Induction of apoptosis in human MDA-MB-231 cells assessed as increase in histone-associated DNA fragments in mononucleosomes at 0.1 uM after 24 hrs by ELISA; format: functional, cell-based; summary of the method: as §2
SK-OV-3 [8] = assay: Induction of apoptosis in human SKOV3 cells assessed as increase in histone-associated DNA fragments in oligonucleosomes at 0.1 uM after 24 hrs by ELISA; format: functional, cell-based; summary of the method: as §2
HaCaT [9] = assay: Induction of apoptosis in human HaCaT cells assessed as increase in histone-associated DNA fragments in mononucleosomes at 0.1 uM after 24 hrs by ELISA; format: cell-based; summary of the method: as §1
HeLa [10] = assay: Induction of apoptosis in human HeLa cells assessed as increase in histone-associated DNA fragments in mononucleosomes after 24 hrs by ELISA; format: functional, cell-based; summary of the method: as §2
Tubulin (Homo sapiens) [11] = molecular target: T1, Tubulin (Homo sapiens) (UniProt P68371+Q9H4B7+P0DPH7+P68366+Q13509+Q71U36+P04350+Q3ZCM7+P07437+P68363+Q9BQE3+Q6PEY2+Q13885+Q9BVA1+Q9BUF5); assay: Inhibition of tubulin polymerization in human HeLa cells assessed as chromatin condensation at 1 uM after 24 hrs by Hoechst 33258 staining-based fluorescence microscopic analysis; format: cell-based
Summary of the method: (§3)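 Cells seeded at 12.5 × 10^4 per well and exposed to 1 µM compound for 24 h. Nuclei were stained with Hoechst 33258 (10 µg/mL, 30 min, 37 °C), then fixed in 4% formaldehyde/PBS (15 min, RT). Cells were permeabilized with 1% Triton X-100, blocked with 2% BSA/PBS for 1 h, and incubated with anti-α-tubulin-FITC (1:50) overnight at 4 °C. Imaged by fluorescence microscopy.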

SK-OV-3 [12] = assay: Induction of apoptosis in human SKOV3 cells assessed as increase in histone-associated DNA fragments in oligonucleosomes after 24 hrs by ELISA; format: functional, cell-based; summary of the method: as §2
MCF7 [13] = assay: Induction of apoptosis in human MCF7 cells assessed as increase in histone-associated DNA fragments in mononucleosomes after 24 hrs by ELISA; format: functional, cell-based; summary of the method: as §2
MDA-MB-231 [14] = assay: Induction of apoptosis in human MDA-MB-231 cells assessed as increase in histone-associated DNA fragments in mononucleosomes after 24 hrs by ELISA; format: functional, cell-based; summary of the method: as §2
SK-OV-3 [15] = assay: Induction of apoptosis in human SKOV3 cells assessed as increase in histone-associated DNA fragments in mononucleosomes after 24 hrs by ELISA; format: functional, cell-based; summary of the method: as §2
SK-OV-3 [16] = assay: Cell cycle arrest in human SKOV3 cells assessed as accumulation of cells at G2/M phase after 24 hrs by propidium iodide staining-based FACS analysis; format: functional
Summary of the method: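 Cells were seeded at 5 × 10^5 per well in DMEM with 10% FBS and left overnight, then exposed to 0.1, 0.5 or 1 µM for 24 h. DMSO served as the negative control and 50 nM camptothecin as the positive control. Cells were trypsinized, fixed in 70% ethanol for 30 min at 4 °C, stained with 50 µg/mL PI plus 100 µg/mL RNase A for 30 min in the dark, and analysed by flow cytometry. Results are mean ± SD of three experiments, compared by ANOVA with Dunnett's test.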

HaCaT [17] = assay: Induction of apoptosis in human HaCaT cells assessed as increase in histone-associated DNA fragments in mononucleosomes after 24 hrs by ELISA; format: cell-based; summary of the method: as §2
MCF7 [18] = assay: Induction of apoptosis in human MCF7 cells assessed as increase in histone-associated DNA fragments in oligonucleosomes after 24 hrs by ELISA; format: functional, cell-based; summary of the method: as §2
Tubulin (Homo sapiens) [19] = molecular target: T1, Tubulin (Homo sapiens); assay: Inhibition of tubulin polymerization in human MDA-MB-231 cells assessed as chromatin condensation at 1 uM after 24 hrs by Hoechst 33258 staining-based fluorescence microscopic analysis; format: cell-based; summary of the method: as §3
A-431 [20] = assay: Induction of apoptosis in human A431 cells assessed as increase in histone-associated DNA fragments in oligonucleosomes after 24 hrs by ELISA; format: functional, cell-based; summary of the method: as §2
MDA-MB-231 [21] = assay: Induction of apoptosis in human MDA-MB-231 cells assessed as increase in histone-associated DNA fragments in oligonucleosomes after 24 hrs by ELISA; format: functional, cell-based; summary of the method: as §2
Tubulin (Homo sapiens) [22] = molecular target: T1, Tubulin (Homo sapiens); assay: Inhibition of tubulin polymerization in human SKOV3 cells assessed as chromatin condensation at 1 uM after 24 hrs by Hoechst 33258 staining-based fluorescence microscopic analysis; format: cell-based; summary of the method: as §3

COc1ccc(-c2ocnc2-c2cc(OC)c(SC)c(OC)c2)cc1O
Activity (HaCaT [1]): Toxic
Activity (A-431 [2]): Active
Activity (HeLa [3]): Active
Activity (MCF7 [4]): Active
Activity (MDA-MB-231 [5]): Active
Ratio IC50 (HeLa [6]): 10
Activity (MDA-MB-231 [7]): Active
Activity (SK-OV-3 [8]): Active
Activity (HaCaT [9]): Toxic

COc1ccc(-c2ocnc2-c2cc(Br)c(OC)c(OC)c2)cc1SC
Activity (HeLa [10]): Dose-dependent effect
inhibition (Tubulin (Homo sapiens) [11]): Active
Activity (SK-OV-3 [12]): Dose-dependent effect
Activity (MCF7 [13]): Dose-dependent effect
Activity (MDA-MB-231 [14]): Dose-dependent effect
Activity (SK-OV-3 [15]): Dose-dependent effect
Activity (SK-OV-3 [16]): Dose-dependent effect
Activity (HaCaT [17]): Dose-dependent effect
Activity (MCF7 [18]): Dose-dependent effect
inhibition (Tubulin (Homo sapiens) [19]): Active
Activity (A-431 [20]): Dose-dependent effect
Activity (MDA-MB-231 [21]): Dose-dependent effect
inhibition (Tubulin (Homo sapiens) [22]): Active

Reference: ChEMBL document CHEMBL4145466, “Design, synthesis, and biological evaluation of novel combretastatin A-4 thio derivatives as microtubule targeting agents” (Eur J Med Chem, 2018)
